Test results: ChEMBL document CHEMBL1687900, “Potent farnesyltransferase inhibitors with 1,4-diazepane scaffolds as novel destabilizing microtubule agents in hormone-resistant prostate cancer” (J Med Chem, 2011)
Active and inactive are the calls of the source. The rule behind the calls is not given here.

Key:
[1] = test system: PC-3; assay: Anticancer activity against hormone-resistant human PC3 cells assessed as cell proliferation at 100 uM after 72 hrs by MTT assay; type: functional; conditions: PC-3, 72 h
[2] = test system: DU-145; assay: Anticancer activity against hormone-resistant human DU145 cells assessed as cell proliferation at 100 uM after 72 hrs by MTT assay; type: functional; conditions: DU-145, 72 h
[3] = Inhibition of FTase
Procedure, shortened: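 Partially purified recombinant yeast FTase (2.2 mg/mL stock) and dansyl-GCVLS peptide (2 μM solution) were used with inhibitor in DMSO. Buffer was 50 mM Tris/HCl pH 7.5, 5.5 mM DTT, 10 mM MgCl2, 10 μM ZnCl2 and 0.08% CHAPS. Reaction was started with 10 μM FPP solution (1:10 addition). Fluorescence (ex 340 / em 486 nm) was followed 15 min at 30 °C. Values are the mean of three determinations.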

[4] = Apparent permeability across human Caco2 cells; type: ADME, cell-based; conditions: Caco-2
[5] = test system: DU-145; assay: Anticancer activity against hormone-resistant human DU145 cells assessed as cell proliferation after 72 hrs by MTT assay; type: functional, cell-based; conditions: DU-145, 72 h
Procedure, shortened: (§1)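 DU145 or PC3 cells (RPMI 1640, 10% FBS, 2 mM glutamine, 37 °C, 5% CO2) seeded at (1.6-1.8) 10^4 per well. After 72 h they were serum-deprived, and next day treated with various compound concentrations for 72 h. Viability was read by MTT (4 mg/mL, 4 h), SDS/HCl lysis and absorbance at 570 nm. Values come from at least three independent determinations.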

[6] = test system: PC-3; assay: Anticancer activity against hormone-resistant human PC3 cells assessed as cell proliferation after 72 hrs by MTT assay; type: functional, cell-based; conditions: PC-3, 72 h; procedure, shortened: as §1
[7] = test system: DU-145; assay: Anticancer activity against human DU145 cells xenografted mouse assessed as suppression of tumor at 30 mg/kg; type: functional
[8] = test system: PC-3; assay: Anticancer activity against human PC3 cells xenografted mouse assessed as suppression of tumor at 30 mg/kg; type: functional
[9] = test system: PC-3; assay: Induction of disorganization of tubulin in human PC3 cells assessed as microtubule bundles at 75 uM after 24 hrs by immunofluorescence microscopy; type: functional, cell-based
Procedure, shortened: (§2)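 PC3 cells were grown on poly-D-lysine coverslips overnight, synchronized, then exposed 24 h to compound or DMSO. They were fixed in 4% paraformaldehyde, permeabilized with 0.5% Triton X-100, and blocked 45 min in 5% BSA. Staining used Alexa 488 anti-α-tubulin (1/100). Microtubule network was examined by fluorescence microscopy.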

[10] = test system: Liver microsomes; assay: Metabolic stability of the compound in human liver microsome assessed as compound remaining; type: ADME
Procedure, shortened: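 Metabolic stability was tested in human liver microsomes, expressed as percentage of parent compound remaining at assay end.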

[11] = test system: PC-3; assay: Induction of disorganization of tubulin in human PC3 cells assessed as microtubule bundles at 32 uM by immunofluorescence microscopy; type: functional, cell-based; procedure, shortened: as §2
[12] = test system: PC-3; assay: Induction of disorganization of tubulin in human PC3 cells assessed as decrease in microtubulin mass at 32 uM by immunofluorescence microscopy; type: functional, cell-based; procedure, shortened: as §2
[13] = test system: PC-3; assay: Induction of disorganization of tubulin in human PC3 cells assessed as decrease in microtubulin mass at 18 uM by immunofluorescence microscopy; type: functional, cell-based; procedure, shortened: as §2
[14] = test system: PC-3; assay: Induction of disorganization of tubulin in human PC3 cells assessed as microtubule bundles at 18 uM by immunofluorescence microscopy; type: functional, cell-based; procedure, shortened: as §2
[15] = test system: PC-3; assay: Induction of disorganization of tubulin in human PC3 cells assessed as microtubule bundles at 21 uM by immunofluorescence microscopy; type: functional, cell-based; procedure, shortened: as §2

SMILES | inhibition at 100 µM [1] [%] | inhibition at 100 µM [2] [%] | IC50 [3] [µM] | IC50 [5] [µM] | IC50 [6] [µM] | other results
N#Cc1ccc(Cn2cncc2CN2CCCN(C(=O)c3ccccc3F)CC2)cc1 | 2 | 7 | 0.14 |  |  | 
CNC(=C[N+](=O)[O-])NCCSCc1ccc(CN(C)C)o1 [RANITIDINE] |  |  |  |  |  | Papp [4]: 0.7 ×10⁻⁶ cm/s
N#Cc1ccc(Cn2cncc2CN2CCCN(C(=O)c3ccc(-c4ccccc4)cc3)CC2)cc1 |  |  | 0.153 | 47 | 50 | 
CC(C)NCC(O)COc1cccc2ccccc12 (configuration not stated) [PROPRANOLOL] |  |  |  |  |  | Papp [4]: 41.1 ×10⁻⁶ cm/s
N#Cc1ccc(Cn2cncc2CN2CCC(c3ccccc3)N(C(=O)C34CC5CC(CC(C5)C3)C4)CC2)cc1 (configuration not stated) |  |  | 0.017 | 42 | 41 | 
N#Cc1ccc(Cn2cncc2CN2CCCN(C(=O)c3ccccc3)CC2)cc1 | 22 | 24 | 0.008 |  |  | 
CC[C@H](C)[C@@H](CO[C@@H](Cc1ccccc1)C(=O)N[C@@H](CCS(C)(=O)=O)C(=O)OC(C)C)NC[C@@H](N)CS |  |  | 0.027 | 78 | 75 | inhibition in vivo at 30 mg/kg [7]: 85%; inhibition in vivo at 30 mg/kg [8]: 87%; Activity [9]: Active
N#Cc1ccc(Cn2cncc2CN2CCCN(C(=O)c3cccc4ccccc34)CC2)cc1 |  |  | 0.039 | 44 | 65 | 
N#Cc1ccc(Cn2cncc2CN2CCN(C(=O)c3ccccc3)CCC2c2ccccc2)cc1 (configuration not stated) |  |  | 0.009 | 73 | 33 | 
N#Cc1ccc(Cn2cncc2CN2CCCN(C(=O)c3ccccc3-c3ccccc3)CC2)cc1 |  |  | 0.026 | 43 | 39 | 
N#Cc1ccc(Cn2cncc2CN2CCCN(C(=O)c3ccsc3)CC2)cc1 | 4 | 3 | 0.042 |  |  | 
N#Cc1ccc(Cn2cncc2CN2CCCN(C(=O)c3cccc(-c4ccccc4)c3)CC2)cc1 |  |  | 0.043 | 42 | 44 | 
N#Cc1ccc(Cn2cncc2CN2CCC(c3ccccc3)N(C(=O)c3ccccc3)CC2)cc1 (configuration not stated) |  |  | 0.079 | 75 | 80 | 
COc1cccc(C(=O)N2CCCN(Cc3cncn3Cc3ccc(C#N)cc3)CC2)c1OC |  | 44 | 0.043 |  | 80 | 
Cc1cccc(C(=O)N2CCCN(Cc3cncn3Cc3ccc(C#N)cc3)CC2)c1 | 0 | 34 | 0.015 |  |  | 
N#Cc1ccc(Cn2cncc2CN2CCC(c3ccccc3)N(C(=O)c3ccc(Cl)cc3Cl)CC2)cc1 (configuration not stated) |  | 31 | 0.382 |  | 76 | 
N#Cc1ccc(Cn2cncc2CN2CCCN(C(=O)c3ccc(F)cc3)CC2)cc1 | 40 | 27 | 0.069 |  |  | 
N#Cc1ccc(Cn2cncc2CN2CCN(C(=O)c3cccc4ccccc34)CCC2c2ccccc2)cc1 (configuration not stated) |  |  | 0.018 | 48 | 77 | 

SMILES | inhibition at 100 µM [1] [%] | inhibition at 100 µM [2] [%] | IC50 [3] [µM] | IC50 [5] [µM] | IC50 [6] [µM] | other results
CC(CCc1ccccc1)NCC(O)c1ccc(O)c(C(N)=O)c1 (configuration not stated) [LABETALOL] |  |  |  |  |  | Papp [4]: 7.3 ×10⁻⁶ cm/s
N#Cc1ccc(Cn2cncc2CN2CCN(C(=O)c3ccccc3-c3ccccc3)CCC2c2ccccc2)cc1 (configuration not stated) |  |  | 0.017 | 35 | 50 | 
N#Cc1ccc(Cn2cncc2CN2CCCN(C(=O)Cc3cccc4ccccc34)CC2)cc1 | 40 |  | 0.013 | 93 |  | 
CC(C)CC(=O)N1CCCN(Cc2cncn2Cc2ccc(C#N)cc2)CC1 | 13 | 18 | 0.205 |  |  | 
N#Cc1ccc(Cn2cncc2CN2CCC(c3ccccc3)N(C(=O)c3ccccc3-c3ccccc3)CC2)cc1 (configuration not stated) |  |  | 0.057 | 47 | 50 | 
N#Cc1ccc(Cn2cncc2CN2CCN(C(=O)C34CC5CC(CC(C5)C3)C4)CCC2c2ccccc2)cc1 (configuration not stated) |  |  | 0.006 | 32 | 32 | Stability [10]: 3%; Papp [4]: 3.6 ×10⁻⁶ cm/s; Activity [11]: Active; Activity [12]: Active
N#Cc1ccc(Cn2cncc2CN2CCN(C(=O)C3CCCCC3)CCC2c2ccccc2)cc1 (configuration not stated) |  |  | 0.007 | 29 | 18 | Stability [10]: 2%; Papp [4]: 25.1 ×10⁻⁶ cm/s; Activity [13]: Active; Activity [14]: Active
N#Cc1ccc(Cn2cncc2CN2CCCN(C(=O)c3ccc4ccccc4c3)CC2)cc1 |  |  | 0.035 | 52 | 47 | 
N#Cc1ccc(Cn2cncc2CN2CCCN(C(=O)c3ccccc3Cl)CC2)cc1 |  |  | 0.025 | 100 | 70 | 
N#Cc1ccc(Cn2cncc2CN2CCCN(C(=O)C3CCCCC3)CC2)cc1 | 20 | 23 | 0.024 |  |  | 
N#Cc1ccc(Cn2cncc2CN2CCCN(C(=O)c3ccc(Cl)cc3Cl)CC2)cc1 |  |  | 0.041 | 45 | 26 | 
N#Cc1ccc(Cn2cncc2CN2CCC(c3ccccc3)N(C(=O)c3cccc4ccccc34)CC2)cc1 (configuration not stated) |  |  | 0.06 | 54 | 50 | 
N#Cc1ccc(Cn2cncc2CN2CCC(c3ccccc3)N(C(=O)C3CCCCC3)CC2)cc1 (configuration not stated) | 5 |  | 0.503 |  |  | 
N#Cc1ccc(Cn2cncc2CN2CCCN(C(=O)C34CC5CC(CC(C5)C3)C4)CC2)cc1 |  |  | 0.005 | 44 | 21 | Stability [10]: 1%; Papp [4]: 28.8 ×10⁻⁶ cm/s; Activity [15]: Active
N#Cc1ccc(Cn2cncc2CN2CCN(C(=O)c3ccc(Cl)cc3Cl)CCC2c2ccccc2)cc1 (configuration not stated) |  |  | 0.021 | 44 | 38 | 
N#Cc1ccc(Cn2cncc2CN2CCCN(C(=O)c3ccccc3Br)CC2)cc1 | 15 | 17 | 0.064 |  |  | 
N#Cc1ccc(Cn2cncc2CN2CCCN(C(=O)c3ccncc3)CC2)cc1 | 12 | 6 | 0.142 |  |  | 
